Values after ≈ are worked out from the molar mass of the structure shown.
Assays:
[1] = tested on: Mycobacterium tuberculosis; assay: Antimycobacterial activity against Mycobacterium tuberculosis 331/88 after 14 days by micromethod; assay type: functional; details: 331/88, 336 h
How it was run: (§1)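 Inocula: M. tuberculosis My 331/88 at 10^-3 dilution, M. avium My 330/88 at 10^-5, M. kansasii My 235/80 and clinical isolate 6509/96 at 10^-4. Compounds added in DMSO at 1000 down to 0.5 (twofold series). Read at 14 and 21 days, plus 7 days for M. kansasii. MIC taken as lowest concentration inhibiting growth.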

[2] = tested on: Mycobacterium tuberculosis; assay: Antimycobacterial activity against Mycobacterium tuberculosis 331/88 after 21 days by micromethod; assay type: functional; details: 331/88, 504 h; how it was run: as §1
Mycobacterium avium [3] = assay: Antimycobacterial activity against isoniazid resistance Mycobacterium avium 330/88 after 14 days by micromethod; assay type: functional; details: 330/88, 336 h; how it was run: as §1
Mycobacterium avium [4] = assay: Antimycobacterial activity against isoniazid resistance Mycobacterium avium 330/88 after 21 days by micromethod; assay type: functional; details: 330/88, 504 h; how it was run: as §1
Mycobacterium kansasii [5] = assay: Antimycobacterial activity against Mycobacterium kansasii 6509/96 clinical isolate after 7 days by micromethod; assay type: functional; details: 6509/96, 168 h; how it was run: as §1
Mycobacterium kansasii [6] = assay: Antimycobacterial activity against isoniazid resistance Mycobacterium kansasii 225/80 after 7 days by micromethod; assay type: functional; details: 225/80, 168 h
Mycobacterium kansasii [7] = assay: Antimycobacterial activity against isoniazid resistance Mycobacterium kansasii 225/80 after 14 days by micromethod; assay type: functional; details: 225/80, 336 h
Mycobacterium kansasii [8] = assay: Antimycobacterial activity against isoniazid resistance Mycobacterium kansasii 225/80 after 21 days by micromethod; assay type: functional; details: 225/80, 504 h
Mycobacterium kansasii [9] = assay: Antimycobacterial activity against Mycobacterium kansasii 6509/96 clinical isolate after 14 days by micromethod; assay type: functional; details: 6509/96, 336 h; how it was run: as §1
Mycobacterium kansasii [10] = assay: Antimycobacterial activity against Mycobacterium kansasii 6509/96 clinical isolate after 21 days by micromethod; assay type: functional; details: 6509/96, 504 h; how it was run: as §1
[11] = target: T1, Isocitrate lyase (Mycobacterium tuberculosis) (UniProt P9WKK7); assay: Inhibition of Mycobacterium tuberculosis H37Rv isocitrate lyase expressed in Escherichia coli HB101 at 10 umol/L
T1 sequence (whole entry): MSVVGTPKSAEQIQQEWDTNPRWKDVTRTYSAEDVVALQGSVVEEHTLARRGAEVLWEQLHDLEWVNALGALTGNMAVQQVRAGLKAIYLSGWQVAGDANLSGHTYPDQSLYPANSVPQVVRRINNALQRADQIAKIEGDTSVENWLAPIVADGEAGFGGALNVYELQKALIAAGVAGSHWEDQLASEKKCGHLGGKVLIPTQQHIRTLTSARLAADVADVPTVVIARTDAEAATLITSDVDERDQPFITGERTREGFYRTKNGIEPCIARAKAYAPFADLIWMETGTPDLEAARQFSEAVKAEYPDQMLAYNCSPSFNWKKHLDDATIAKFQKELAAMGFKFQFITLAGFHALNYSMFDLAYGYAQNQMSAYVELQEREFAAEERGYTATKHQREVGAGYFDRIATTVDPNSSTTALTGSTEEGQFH
How it was run: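 Isocitrate lyase assayed per Dixon–Kornberg in 96-well format. Buffer: 50 mmol/L KH2PO4, 4 mmol/L MgCl2, 4 mmol/L phenylhydrazine, 12 mmol/L cysteine, pH 7.0. Glyoxylate phenylhydrazone read at 324 nm. Compounds added in DMSO, with DMSO-alone inhibition subtracted.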

HepG2 = assay: Cytotoxicity against human HepG2 cells after 24 hrs by CellTiter-96 cell viability assay; assay type: functional, cell-based; details: HepG2, 24 h
How it was run: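 Hep G2 human hepatic cells (passage 12), 10,000 per well, grown 24 h at 37 °C, 5% CO2 in MEM with 1% glutamine, 10% FBS and 1% nonessential amino acids. Compounds in DMSO at eight increasing concentrations, quadruplicate, 24 h at 37 °C. Kit reagent added, 1.5 h at 37 °C, absorbance 490 nm. IC50 is the concentration reducing viability to 50% of control.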

[12] = Selectivity index, ratio of IC50 for human HepG2 cells to MIC for Mycobacterium tuberculosis 331/88 after 14 days; assay type: functional
How it was run: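 Cytotoxicity in Hep G2 cells (passage 12), 10,000 cells/well, in MEM with 10% FBS, 1% glutamine and 1% nonessential amino acids. Cells preincubated 24 h, 37 °C, 5% CO2. Compounds in DMSO at eight concentrations in quadruplicate, 24 h. MTS-type reagent added for 1.5 h, A490 read, IC50 taken at 50% viability. SI = this IC50 over the 14-day M. tuberculosis MIC.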

COc1cc(Cl)ccc1C(=O)Nc1ccc(Cl)cc1O
MIC [1]: 8 µM (≈ 2.5 µg/mL)
MIC [2]: 8 µM (≈ 2.5 µg/mL)
MIC (Mycobacterium avium [3]): 62.5 µM (≈ 19.5 µg/mL)
MIC (Mycobacterium avium [4]): 125 µM (≈ 39 µg/mL)
MIC (Mycobacterium kansasii [5]): 16 µM (≈ 4.99 µg/mL)
MIC (Mycobacterium kansasii [6]): 62.5 µM (≈ 19.5 µg/mL)
MIC (Mycobacterium kansasii [7]): 62.5 µM (≈ 19.5 µg/mL)
MIC (Mycobacterium kansasii [8]): 125 µM (≈ 39 µg/mL)
MIC (Mycobacterium kansasii [9]): 62.5 µM (≈ 19.5 µg/mL)
MIC (Mycobacterium kansasii [10]): 62.5 µM (≈ 19.5 µg/mL)
inhibition [11]: 4%
IC50 (HepG2): 7.34 µM
Selectivity Index [12]: 0.92

— ChEMBL document CHEMBL2086304, “Synthesis and in vitro antimycobacterial and isocitrate lyase inhibition properties of novel 2-methoxy-2'-hydroxybenzanilides, their thioxo analogues and benzoxazoles” (Eur J Med Chem, 2012)
